Tests used:
[1] = target: E3 ubiquitin-protein ligase Mdm2 (Homo sapiens, UniProt Q00987); test: Inhibition of HDM2 expressed in Escherichia coli BL21 (DE3) assessed as inhibition of HDM2 binding to p53 protein by fluorescence anisotropy competition method
Method in brief: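 Fluorescence anisotropy competition: HDM2(11–119) at 2.2 μM with 30 nM fluorescein-labeled human p53(15–29) (protein in 70-fold molar excess) in 10 mM Tris-HCl pH 7.6, 150 mM NaCl, 0.50 mM EDTA, 2 mM β-mercaptoethanol, incubated room temperature 1 h or 4 °C overnight. Competitor diluted in water from ~10−2 M stocks. Anisotropy read at 25 °C in triplicate; IC50 from nonlinear fit with slope factor.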

Protein Mdm4 = target: T1, Protein Mdm4 (Homo sapiens, UniProt O15151); test: Inhibition of GST-tagged HDMX expressed in Escherichia coli BL21 (DE3) assessed as inhibition of HDMX binding to p53 protein by fluorescence anisotropy competition method
T1 sequence (O15151 whole entry): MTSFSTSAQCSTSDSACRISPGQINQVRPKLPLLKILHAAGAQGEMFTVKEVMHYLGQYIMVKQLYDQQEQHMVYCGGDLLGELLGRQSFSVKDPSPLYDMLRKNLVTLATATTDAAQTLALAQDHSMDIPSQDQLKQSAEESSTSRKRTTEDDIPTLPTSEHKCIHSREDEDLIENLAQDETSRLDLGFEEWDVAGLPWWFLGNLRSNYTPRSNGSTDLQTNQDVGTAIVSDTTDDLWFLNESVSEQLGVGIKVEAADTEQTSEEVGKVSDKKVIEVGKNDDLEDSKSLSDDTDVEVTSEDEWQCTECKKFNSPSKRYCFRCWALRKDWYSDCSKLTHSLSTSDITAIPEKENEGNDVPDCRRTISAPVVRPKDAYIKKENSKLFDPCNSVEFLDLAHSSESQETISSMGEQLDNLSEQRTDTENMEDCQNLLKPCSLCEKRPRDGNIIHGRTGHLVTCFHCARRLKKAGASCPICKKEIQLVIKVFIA

Chain of E3 ubiquitin-protein ligase Mdm2 (Q00987 whole entry): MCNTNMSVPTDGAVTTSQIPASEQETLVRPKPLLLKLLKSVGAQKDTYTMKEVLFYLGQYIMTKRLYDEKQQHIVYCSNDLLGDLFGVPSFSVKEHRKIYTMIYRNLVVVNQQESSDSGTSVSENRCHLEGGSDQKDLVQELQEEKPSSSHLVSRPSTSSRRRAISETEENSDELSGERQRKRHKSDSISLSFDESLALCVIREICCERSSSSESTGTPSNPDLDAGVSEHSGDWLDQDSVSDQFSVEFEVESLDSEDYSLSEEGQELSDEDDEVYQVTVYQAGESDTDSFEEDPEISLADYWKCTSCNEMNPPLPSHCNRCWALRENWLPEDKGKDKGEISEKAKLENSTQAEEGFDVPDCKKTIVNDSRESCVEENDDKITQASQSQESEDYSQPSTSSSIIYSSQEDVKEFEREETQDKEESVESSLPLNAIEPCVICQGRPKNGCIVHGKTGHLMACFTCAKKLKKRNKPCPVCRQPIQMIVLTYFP

Row | Compound | IC50 ([1]; read-out: IC50) [µM] | IC50 (Protein Mdm4; read-out: IC50) [µM] | IC50 [1] | IC50 (Protein Mdm4)
1 | NCCCC[C@@H](CN(C(=O)NCCCC1CCCCC1)[C@@H](CCCCN)CN(C(=O)NCCc1ccc(Br)cc1)[C@@H](CCCCN)CN(CCC(N)=O)C(=O)NCCCc1ccc(F)cc1)NC(N)=O | – | – | Not Active | Not Active
2 | C=CCNC(=O)NC(CCC(=O)O)CN(C(=O)NCCCC1CCCCC1)C(CCCCN)CN(C(=O)NCCc1ccc(Br)cc1)C(CCC(=O)O)CN(CCC(N)=O)C(=O)NCCCc1ccc(Br)cc1 (centres undefined) | 17 | 10 | – | –
3 | Cc1ccc(CCNC(=O)N(CC(CCCCN)N(CC(CCC(=O)O)NC(=O)CCC(C)C)C(=O)NCCCC2CCCCC2)C(CCC(=O)O)CN(CCC(N)=O)C(=O)NCCCCc2ccc(F)cc2)cc1 (centres undefined) | 13 | 14 | – | –
4 | CC(C)CCCNC(=O)N(CC(CCC(=O)O)NC(N)=O)C(CCCCN)CN(C(=O)NCCc1ccc(Br)cc1)C(CCC(=O)O)CN(CCC(N)=O)C(=O)NCCCc1ccccc1 (centres undefined) | 18 | – | – | –
5 | CC(C)CCCNC(=O)N(CC(CCC(=O)O)NC(N)=O)C(CCCCN)CN(C(=O)NCCCc1ccc(Br)cc1)C(CCC(=O)O)CN(CCC(N)=O)C(=O)NCCCc1ccccc1 (centres undefined) | 20 | – | – | –
6 | NCCCCC(CN(C(=O)NCCc1ccc(Br)cc1)C(CCC(=O)O)CN(CCC(N)=O)C(=O)NCCCc1ccc(Br)cc1)N(CC(CCC(=O)O)NC(N)=O)C(=O)NCCCc1ccccc1 (centres undefined) | 13 | 20 | – | –
7 | CC(C)CCNC(=O)N(CC(CCC(=O)O)NC(N)=O)C(CCCCN)CN(C(=O)NCCc1ccc(Cl)cc1)C(CCC(=O)O)CN(CCC(N)=O)C(=O)NCCc1ccccc1 (centres undefined) | > 100 | – | – | –
8 | CC(C)CCCNC(=O)N(CC(CCC(=O)O)NC(N)=O)C(CCCCN)CN(C(=O)NCCc1ccc(Cl)cc1)C(CCC(=O)O)CN(CCC(N)=O)C(=O)NCCc1ccc(Cl)cc1 (centres undefined) | 63 | – | – | –
9 | Cc1ccc(CCCNC(=O)N(CCC(N)=O)CC(CCC(=O)O)N(CC(CCCCN)N(CC(CCC(=O)O)NC(N)=O)C(=O)NCCCC(C)C)C(=O)NCCc2ccc(Br)cc2)cc1 (centres undefined) | 24 | 36 | – | –
10 | CC(C)CCCCNC(=O)N(CC(CCC(=O)O)NC(N)=O)C(CCCCN)CN(C(=O)NCCc1ccc(Br)cc1)C(CCC(=O)O)CN(CCC(N)=O)C(=O)NCCCc1ccc(Br)cc1 (centres undefined) | 13 | 13 | – | –
11 | CC(C)CCC(=O)NC(CCC(=O)O)CN(CCC1CCC2(CCCCC2)CC1)C(CCCCN)CN(CCCCc1ccc(Br)cc1)[C@@H](CCC(=O)O)CN(CCCCCc1ccc(F)cc1)CCC(N)=O (some centres undefined) | > 100 | > 100 | – | –
12 | CC(C)CCCNC(=O)N(CC(CCC(=O)O)NC(N)=O)C(CCCCN)CN(C(=O)NCCc1ccc(Cl)cc1)C(CCC(=O)O)CN(CCC(N)=O)C(=O)NCCc1ccccc1 (centres undefined) | 85 | – | – | –
13 | CC(C)CCCNC(=O)N(CC(CCC(=O)O)NC(N)=O)C(CCCCN)CN(C(=O)NCCc1ccc(Cl)cc1)C(CCC(=O)O)CN(CCC(N)=O)C(=O)NCCCc1ccccc1 (centres undefined) | 43 | – | – | –
14 | CC(C)CCCNC(=O)N(CC(CCC(=O)O)NC(N)=O)C(CCCCN)CN(C(=O)NCCCc1ccccc1)C(CCC(=O)O)CN(CCC(N)=O)C(=O)NCCc1ccc(Br)cc1 (centres undefined) | 38 | – | – | –
15 | CC(C)CCCNC(=O)N(CC(CCC(=O)O)NC(N)=O)C(CCCCN)CN(C(=O)NCCc1ccc(Br)cc1)C(CCC(=O)O)CN(CCC(N)=O)C(=O)NCCc1ccc(Br)cc1 (centres undefined) | 17 | 41 | – | –
16 | CC(C)CCCNC(=O)N(CC(CCC(=O)O)NC(N)=O)C(CCCCN)CN(C(=O)NCCc1ccc(Br)cc1)C(CCC(=O)O)CN(CCC(N)=O)C(=O)NCCCc1ccc([N+](=O)[O-])cc1 (centres undefined) | 41 | – | – | –
17 | COc1ccc(CCCNC(=O)N(CCC(N)=O)CC(CCC(=O)O)N(CC(CCCCN)N(CC(CCC(=O)O)NC(N)=O)C(=O)NCCCC(C)C)C(=O)NCCc2ccc(Br)cc2)cc1 (centres undefined) | > 100 | > 100 | – | –

The remaining compounds from weak to strong by IC50 ([1]; read-out: IC50), led by results:

Row | IC50 ([1]; read-out: IC50) [µM] | IC50 (Protein Mdm4; read-out: IC50) [µM] | Compound | IC50 [1] | IC50 (Protein Mdm4)
18 | 12 | 12 | COc1ccc(CCCNC(=O)N(CC(CCC(=O)O)NC(N)=O)C(CCCCN)CN(C(=O)NCCc2ccc(Br)cc2)C(CCC(=O)O)CN(CCC(N)=O)C(=O)NCCCc2ccc(Br)cc2)cc1 (centres undefined) | – | –
19 | 10.5 | 7.6 | NCCCCC(CN(C(=O)NCCc1ccc(Br)cc1)C(CCC(=O)O)CN(CCC(N)=O)C(=O)NCCCc1ccc(Br)cc1)N(CC(CCC(=O)O)NC(=O)Cc1ccccc1)C(=O)NCCCC1CCCCC1 (centres undefined) | – | –
20 | 10 | 8.1 | NCCCCC(CN(C(=O)NCCc1ccc(Br)cc1)C(CCC(=O)O)CN(CCC(N)=O)C(=O)NCCCc1ccc(Br)cc1)N(CC(CCC(=O)O)NC(N)=O)C(=O)NCCCc1ccc([N+](=O)[O-])cc1 (centres undefined) | – | –
21 | 9.2 | 24 | CC(C)CCCNC(=O)N(CC(CCC(=O)O)NC(N)=O)C(CCCCN)CN(C(=O)NCCc1ccc(Br)cc1)C(CCC(=O)O)CN(CCC(N)=O)C(=O)NCCCc1ccc(Br)cc1 (centres undefined) | – | –
22 | 8.2 | 10 | NCCCCC(CN(C(=O)NCCc1ccc(Br)cc1)C(CCC(=O)O)CN(CCC(N)=O)C(=O)NCCCc1ccc(Br)cc1)N(CC(CCC(=O)O)NC(=O)[C@@H]1CCCN1)C(=O)NCCCC1CCCCC1 (some centres undefined) | – | –
23 | 8.2 | 7.5 | NCCCCC(CN(C(=O)NCCc1ccc(Br)cc1)C(CCC(=O)O)CN(CCC(N)=O)C(=O)NCCCc1ccc(Br)cc1)N(CC(CCC(=O)O)NC(N)=O)C(=O)NCCCc1ccc(Br)cc1 (centres undefined) | – | –
24 | 6.6 | 8 | NCCCCC(CN(C(=O)NCCc1ccc(Br)cc1)C(CCC(=O)O)CN(CCC(N)=O)C(=O)NCCCc1ccc(Br)cc1)N(CC(CCC(=O)O)NC(=O)NCC1CCCCC1)C(=O)NCCCC1CCCCC1 (centres undefined) | – | –
25 | 6.4 | 6.5 | NCCCCC(CN(C(=O)NCCc1ccc(Br)cc1)C(CCC(=O)O)CN(CCC(N)=O)C(=O)NCCCc1ccc(Br)cc1)N(CC(CCC(=O)O)NC(N)=O)C(=O)NCCCC1CCCCC1 (centres undefined) | – | –
26 | 5.9 | 41 | CC(C)CCC(=O)N[C@@H](CCCC(=O)O)CN(C(=O)NCCCC1CCCCC1)[C@@H](CCCCN)CN(C(=O)NCCc1ccc(Br)cc1)[C@@H](CCCC(=O)O)CN(CCC(N)=O)C(=O)NCCCc1ccc(F)cc1 | – | –
27 | 2.9 | 5.1 | Cc1ccc(CCNC(=O)N(CC(CCCCN)N(CC(CCC(=O)O)NC(=O)CCC(C)C)C(=O)NCCCC2CCCCC2)C(CCC(=O)O)CN(CCC(N)=O)C(=O)NCCCc2ccc(F)cc2)cc1 (centres undefined) | – | –
28 | 2.8 | 7.5 | NCCCCC(CN(C(=O)NCCc1ccc(Br)cc1)C(CCC(=O)O)CN(CCC(N)=O)C(=O)NCCCc1ccc(Br)cc1)N(CC(CCC(=O)O)NC(=O)CCC1CCCCC1)C(=O)NCCCC1CCCCC1 (centres undefined) | – | –
29 | 2.8 | 4.1 | CC(C)CCC(=O)NC(CCC(=O)O)CN(C(=O)NCCCC1CCCCC1)C(CCCCN)CN(C(=O)NCCc1ccc(Br)cc1)C(CCC(=O)O)CN(CCC(N)=O)C(=O)NCCCc1ccc(Br)cc1 (centres undefined) | – | –
30 | 2.6 | 2.7 | CC(C)CCC(=O)NC(CCC(=O)O)CN(C(=O)NCCCC1CCCCC1)C(CCCCN)CN(C(=O)NCCc1ccc(Br)cc1)C(CCC(=O)O)CN(CCC(N)=O)C(=O)NCCCc1ccc(F)cc1 (centres undefined) | – | –
31 | 2.3 | 3.2 | Cc1ccc(CCNC(=O)N(CC(CCCCN)N(CC(CCC(=O)O)NC(=O)CCC(C)C)C(=O)NCCCC2CCCCC2)C(CCC(=O)O)CN(CCC(N)=O)C(=O)NCCCc2ccc(Br)cc2)cc1 (centres undefined) | – | –
